Only some compounds are listed: those with a hit (about 2% of all), similar ones and a draw of the others.
HIV Rev-RRE inh: inhibitors of HIV-1 Rev-RRE RNA interaction. P05866. Rev peptide-RRE RNA binding, FRET. inhibition, % at 8 µM. 97,000 tested, 0.79% active;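 active means inhibition above the screen-wide mean plus 3 SD, cut at about 35% in these data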;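 further: 0% = median DMSO wells and 100% = median Neomycin B control wells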
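System: Cy5-labelled duplex RRE RNA binding fluorescein-labelled HIV Rev peptide; Signal: fluorescein-to-Cy5 FRET, 480 nm excitation; Also added: labelled Rev peptide; Compound: one concentration, 8 µM nominal; Buffer or medium: HEPES pH 7.5 salt buffer with EDTA; Read-out: % inhibition of FRET ratio versus controls; Schedule: 5 min preincubation and 15 min binding, 25 °C.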
EphB4 ephrin blk: antagonists of human EphB4-ephrin-B2 interaction; EphB4 LBD / TNYL-RAW-Alexa532 peptide, fluorescence polarization; inhibition, % at 7 µM; 97,000 tested, 0.15% active;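 active means inhibition above the screen-wide mean inhibition plus 3 SD, cut at about 15% in these data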;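 further: 0% = DMSO wells and 100% = excess unlabeled TNYL-RAW peptide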
PLK1 inh: inhibitors of human PLK1 kinase. recombinant PLK1 kinase, TR-FRET peptide phosphorylation. 97,000 tested, 0.53% active. AID 619. inhibition, % at 10 µM. P53350;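 active means inhibition of 50% or more in the single-concentration screen; inactive means inhibition below 50%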;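 further: 0% = DMSO max control and 100% = H-89 dihydrochloride min control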
PLK1 PBD inh: blocks phosphopeptide binding to human Plk1 polo box domain | P53350 | Plk1 PBD phosphopeptide binding, fluorescence polarization | inhibition, %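 (tested at about 20 µM)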 | 97,000 tested, 0.13% active; in the data active means inhibition above about 34%, passing the limit was not always enough
LYP act: activators of human LYP (PTPN22) phosphatase; recombinant LYP, DiFMUP fluorescence; 0 = plate median, 100 = signal doubled; activation, % at 2 µM; 96,000 tested, 0.11% active; Q9Y2R2;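 active means activation at 2 µM above a set limit, the mean plus 5 SD, cut at about 37% in these data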
LYP inh 2: LYP (human) phosphatase inhibition; recombinant LYP catalytic domain, DiFMUP fluorescence; inhibition, % at 2 µM; 96,000 tested, 0.21% active;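 active means inhibition at 2 µM at or above a set limit, the screen mean plus 3 SD, cut at about 24% in these data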;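 further: 0% = DMSO with enzyme and 100% = enzyme fully blocked by orthovanadate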
Starred values were filed as active, the others as inactive; . = no result shown; [ ] = dose if it differs, or a comment.

SMILES	HIV Rev-RRE inh	EphB4 ephrin blk	PLK1 inh	PLK1 PBD inh	LYP act	LYP inh 2
CC1=C(C(=O)OC(C)C)C(c2ccncc2)n2ncnc2N1 (stereo not given)	2.6	-5.2	-9.5	20.5	4.0	-4.7
N#CN=C1SCCS1	8.5	-6.1	-2.9	4.3	8.0	-10.3
Cc1ccc(Cn2c(NCCc3ccccc3)nc3c2c(=O)n(C)c(=O)n3C)cc1	0.9	-0.7	0.9	19.8	1.6	2.4
CCN(CC)C(=O)Nc1c(C)n(C)n(-c2ccccc2)c1=O	5.2	1.0	54.7*	14.4	12.8	-11.0
Cc1[nH]nc2c1C1(CCN(C(=O)c3ccccc3)CC1)C(C#N)=C(N)O2	-0.5	-1.3	-3.0	-4.2	1.9	1.0
Nc1nncn1C(=O)c1cccs1	8.8	-0.1	57.4*	-9.6	5.1	-5.7
CC1=Nc2ccccc2/C1=C\c1nc(-c2ccc(F)cc2)oc1O	52.2*	15.4*	-12.4	-36.9	-2.6	1.6
COc1ccc(Cn2nnnc2C(c2cc3ccc(OC)cc3[nH]c2=O)N2CCC(C)CC2)cc1 (stereo not given)	28.7	16.4*	9.2	-16.0	0.6	0.8
CN(C)c1ccc(/C=C/C(=O)c2cccc(Br)c2)cc1	130.6*[fluorescence artefact?]	1.1	-38.3	-181.0	3.6	-1.4
Cc1ccc(NC(=O)COc2ccc(/C=N/NC(=O)CSCc3ccccc3)cc2)cc1	7.3	-0.5	-8.0	11.3	-15.4	18.0
Cc1ccc(C(=O)O/N=C2\CC3CCC2(C)C3(C)C)cc1 (stereo not given)	11.0	8.0	-13.7	10.3	-3.5	0.7
Cc1nn2c(=O)c(NC(=O)c3ccc(F)cc3)cnc2s1	2.4	-5.4	-5.9	-3.1	1.0	-0.3
O=c1[nH]c2cc3c(cc2cc1C(c1nnnn1C1CCCCC1)N1CCSCC1)OCCO3 (stereo not given)	51.2*	1.5	-28.0	-15.9	-19.5	18.9
CCC(=O)Nc1cc(C)c(NC(=O)CCc2ccccc2)cn1	37.8*	-0.2	-5.6	-11.2	2.1	-3.2
CCn1c(CSc2nnc3ccccn23)nc2cc(C(=O)O)ccc21	8.7	27.1*[fluorescence artefact?]	11.2	-14.7	-3.9	1.0
O=C(CC(O)(c1ccccc1)C(F)(F)F)c1cccs1 (stereo not given)	5.6	30.7*[fluorescence artefact?]	-1.8	-22.5	0.5	-0.5
CCc1c(O)nc(SCC(=O)N2CCOCC2)n(-c2ccccc2)c1=O	5.3	-0.1	-5.8	10.3	-1.0	-1.9
Cc1ccccc1-n1c(SCC(=O)c2cc(C)n(C)c2C)nnc1-c1cccnc1	-5.5	-2.6	-14.3	20.0	0.8	1.3
N#CCSc1nccc(-c2cc(Cl)sc2Cl)n1	3.3	1.9	5.2	21.6	-3.6	3.1
CCC1CCCCN1CCCn1c(=S)[nH]c2ccccc2c1=O (stereo not given)	-0.9	8.1	-12.3	-10.4	8.6	-6.8
O=c1c2cn[nH]c2nc(SCc2ccc3c(c2)OCCO3)n1-c1ccccc1	-2.5	0.9	12.8	15.9	5.5	-6.1
Nc1c(C(=O)c2ccccc2)sc2snc(SCC(=O)c3ccccc3)c12	77.8*	1.9	20.6	-47.3	-4.0	8.3
Cn1cccc1/C=C1\CC(C(C)(C)C)C/C(=C\c2cccn2C)C1=O (stereo not given)	124.8*[fluorescence artefact?]	2.6	-8.9	-86.5	-5.6	5.8
COc1ccc(Cl)cc1N1CCN(CCNC(=O)Nc2ccccc2C)CC1	5.2	-4.3	-10.7	-21.9	-5.2	5.6
Cc1ccc2ccc(C(Nc3ccccn3)c3ccccc3)c(O)c2n1 (stereo not given)	9.4	2.3	-8.3	-2.4	-4.5	4.0
Cc1nn(-c2ccccc2)c(Cl)c1/C=N/Nc1ccc(S(=O)(=O)Nc2ccccc2C(=O)O)cc1[N+](=O)[O-]	-0.7	1.7	2.1	-3.7	-22.3	24.3*
COc1cccc(-n2c(Cc3cc(=O)[nH]c(=O)[nH]3)nnc2SC(C)C)c1	0.6	-6.3	61.9*	-2.3	.	.
Cc1ccc(-c2cc(C(=O)Nc3c(C)n(C)n(-c4ccccc4)c3=O)[nH]n2)c(O)c1	-0.3	-7.5	-4.6	6.6	-1.8	-1.2
COc1ccc(N/C(=N\c2nc(C)cc(C)n2)NC(=O)C(C)C)cc1OC	0.6	0.1	-3.4	13.8	-12.5	10.1
Cc1ccccc1-n1c(SCc2c(C)noc2C)nnc1-c1cccnc1	54.8*	4.1	-18.7	-0.3	-4.6	7.8

Compound activity as filed in PubChem.
